Compound activity (PubChem)
An excerpt weighted towards active compounds, which were near 4.1% of everything screened.
MrgX1 antag = human MrgX1 receptor antagonism, primary screen | 1.3% of 310,000 active | AID 588676 | B-score at 10 µM | MRGX1-HEK293 calcium flux, Fluo-4, BAM8-22 antagonism; hits give low values | Q96LB2;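 active = calcium-response B-score plate-corrected more than 3 library SD below zero, starting fluorescence within 5 deviations, no agonist response on first addition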;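 also: peak minus trough fluorescence over baseline after final BAM8-22 challenge near maximal dose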
Target sequence (Q96LB2 whole entry, looked up): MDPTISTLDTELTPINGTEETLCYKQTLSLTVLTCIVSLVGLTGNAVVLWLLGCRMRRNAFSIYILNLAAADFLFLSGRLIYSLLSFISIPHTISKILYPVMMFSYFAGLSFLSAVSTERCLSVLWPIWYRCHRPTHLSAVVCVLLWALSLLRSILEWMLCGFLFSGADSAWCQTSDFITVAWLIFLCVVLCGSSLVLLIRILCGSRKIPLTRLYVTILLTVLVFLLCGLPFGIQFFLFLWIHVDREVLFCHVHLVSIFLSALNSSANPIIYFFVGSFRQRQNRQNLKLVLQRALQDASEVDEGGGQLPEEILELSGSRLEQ
MrgX1 ag = human MrgX1 receptor agonism, primary screen | 0.44% of 310,000 active | B-score at 10 µM | Q96LB2 | AID 588627 | MrgX1-HEK293 cells, Fluo-4 calcium fluorescence, agonist mode; hits give high values;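 active = calcium response B-score plate-corrected fluorescence ratio at least 3 library SD, with starting fluorescence B-score inside 5 SD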
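System: HEK293 cells stably expressing human MrgX1 receptor; Dosing: test compound in the initial addition of three; Schedule: overnight plating, then 30 min 37 °C plus 30 min room-temperature dye loading; Detection: kinetic calcium dye fluorescence, Fluo-4 NW; Controls: per-plate positive and negative controls for Z′ factor.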
RGS4 act = potentiators or activators of RGS4; HEK293 M3R/inducible RGS4, carbachol calcium flux Fluo4; hits give low values; AID 463111; B-score at 10 µM; 0.92% of 310,000 active;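 active = B-score of the integrated calcium signal more than 4 SD below the library mean, with starting fluorescence not abnormally high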;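 also: negative B-score means reduced calcium response which marks RGS4 activation or potentiation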
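Reagent: ECmax carbachol challenge; Test system: M3R-expressing HEK293 line, RGS4 induced by doxycycline; Schedule: overnight RGS4 induction, 30 min dye load 37 °C, 20 min compound RT; Detection: calcium dye Fluo4 fluorescence; Read-out: Agonist-evoked peak-minus-minimum fluorescence over baseline, integrated ratio, B score.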
RGS4 block = human RGS4 inhibition; P49798; HEK293 M3R/RGS4 inducible, Fluo-4 calcium flux; hits give high values; triggered by carbachol at its EC20; B-score at 10 µM; 0.45% of 310,000 active; AID 463165;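 active = B-score, a plate-corrected calcium signal, over three deviations above library mean, with baseline fluorescence within five deviations of library mean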;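 also: RGS4 expression induced by doxycycline in cells with stable M3 receptor; B-score is computed from the integrated fluorescence ratio over baseline after carbachol; higher B-score means a larger calcium signal and so more RGS4 inhibition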
MrgX1 PAM = human MrgX1 positive allosteric modulation, primary screen. Q96LB2. B-score at 10 µM. MrgX1-HEK293, Fluo-4 calcium flux, FDSS; hits give high values. 0.63% of 310,000 active;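 active = plate-corrected calcium response at least 3 library SD above typical, normal starting fluorescence, not activating the receptor alone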;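 also: compound read alongside a low EC10 to EC30 dose of BAM8-22 agonist; peak minus trough fluorescence over baseline measured at the second addition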
Kir21 inh = blocks the mouse Kir2.1 inward-rectifier potassium channel; P35561; HEK293-Kir2.1, FluxOR thallium flux fluorescence; hits give low values; B-score at 10 µM; 0.85% of 310,000 active;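 active = fluorescence ratio B-score at or below minus 3 SD of library scores, with starting-brightness B-score within 2 SD, cut at about -4.2 in these data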;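 also: channel flux triggered by added potassium and thallium sulfate stimulus; B-score of peak minus minimum fluorescence over baseline after thallium stimulus; more negative B-score means stronger Kir2.1 block with less thallium influx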
* hit, by the source's call; i = inactive; nt = no result given.

SMILES	MrgX1 antag	MrgX1 ag	RGS4 act	RGS4 block	MrgX1 PAM	Kir21 inh
Cc1ccccc1-n1c(SCc2c(C)noc2C)nnc1-c1c[nH]c2ccccc12	-4.54*	i	i	i	i	-1.05
O=C(CSc1nc2ccccc2c(=O)n1CC1CCCO1)N1CCN(c2ccccc2)CC1 (stereo unspecified)	i	i	i	i	i	0.97
O=C(COc1ccc(Cl)cc1Cl)NC(=S)N1CCCc2ccccc21	i	i	i	i	i	0.04
COC(=O)c1ccc(C23CC4(C2)[C@H](CN(C)[C@@H]4c2ccccc2)C3c2ccc(Cl)nc2)cc1 (stereo partly specified)	i	i	-7.11*	i	i	-0.91
CC1CC(C)CN(C(=O)c2ccc3c(c2NCCO)C(=O)c2ccccc2C3=O)C1 (stereo unspecified)	i	i	i	i	13.9*	-0.13
COc1ccc(C(CCNCc2ccc(OC(C)C)cc2)C(C)C)cc1 (stereo unspecified)	-5.42*	i	i	i	i	-4.47*
CCOC(=O)CSC1=C(C#N)C(c2ccccc2OCC)C(C(=O)OCC)C(=O)N1 (stereo unspecified)	i	i	i	i	i	-2.11
O=C(O)CCC(=O)NNC(=O)COc1cccc(Cl)c1	i	i	i	i	i	-0.46
CC(NC(=O)COC(=O)CCc1nc(=O)c2ccccc2n1C)c1ccccc1 (stereo unspecified)	i	i	i	i	i	0.08
O=C(Nc1ccccc1)N1CCSCC1	i	i	i	i	i	-0.27
COc1ccc(NC(=O)N(Cc2ccc3c(c2)OCO3)C2CC(=O)N(c3ccc(OC)cc3)C2=O)cc1 (stereo unspecified)	i	i	i	i	i	-0.25
CCc1ccc(S(=O)(=O)NCc2csc(-c3ccccc3)n2)s1	i	i	i	i	i	-6.29*
CCN1C(=O)[C@H]2[C@@H](c3ccc(-c4cccc(Cl)c4)c(OC)c3)N[C@@](Cc3ccccc3)(C(=O)OC)[C@H]2C1=O	i	i	i	i	i	-0.4
C/C(=N\NC(=S)NC1CCCCC1)c1ccc(Cl)c(Cl)c1	-4.91*	i	i	i	i	0.28
O=C(O)CCNC(=O)c1cncc(Br)c1	i	i	i	i	i	-1.32
O=C(O)c1cccc(NC(=O)c2cccc(S(=O)(=O)N3CCCCC3)c2)c1	i	i	i	i	i	0.36
CN(C)CCCNc1nc2sc3c(c2c(=O)n1CCc1ccccc1)CCCCC3	i	i	i	i	i	-5.44*
COC(=O)C1(C(=O)OC)NOC2C(=O)N(c3ccccc3)C(=O)C21 (stereo unspecified)	-5.71*	i	i	i	i	0.11
O=c1cc(O)c2ccc(O)cc2o1	i	i	i	i	i	2.37
CC(=O)NC(=S)Nc1ccc([N+](=O)[O-])cc1C	-8.04*	i	i	i	i	-0.49
COc1ccc(-c2cc(C(=O)NCc3ccco3)c3ccccc3n2)c(OC)c1	i	i	i	i	i	1.83
CC(=O)Nc1ccc(C2=NN(C)C(=NCc3ccccc3)SC2)cc1	i	i	i	i	7.75*	0.4
O=C(NC1CCCCC1)c1cc(S(=O)(=O)N2CCOCC2)ccc1Cl	i	i	i	i	i	0.32
C=CCn1c(COc2ccc(Cl)cc2)nnc1SCC(=O)N/N=C/c1ccccc1	i	i	i	i	i	-0.89
CCOC(=O)C1=C(c2ccccc2)NC(=O)NC1c1ccc(O)c(Cl)c1 (stereo unspecified)	i	i	i	i	i	-7.82*
CC1CCCN(Cc2ccc(OCc3ccccc3)cc2)C1 (stereo unspecified)	i	i	-7.59*	i	i	2.2
C(=N\c1nc2ccccc2[nH]1)/c1cccs1	i	29.5*	i	i	i	-1.96
